This note sets out measurements from ChEMBL document CHEMBL1764962, “Selective biocatalytic aminolysis of (±)-epichlorohydrin: synthesis and ICAM-1 inhibitory activity of (S)-(+)-3-arylamino-1-chloropropan-2-ols” (Bioorg Med Chem, 2011).

Values after ≈ are worked out from the molar mass of the structure shown.

The nature of series [1]: Toxicity in human HUVEC assessed as maximum tolerable dose by trypan blue exclusion assay. To be noted: HUVEC cells, read-out: MTD. It counts as cell-based. The method, boiled down:
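Primary human umbilical vein endothelial cells were isolated by mild trypsinization. They were grown in M199 with 15% heat-inactivated FCS, 2 mM L-glutamine, penicillin/streptomycin, amphotericin B, endothelial cell growth factor and heparin. Cells were subcultured at confluence with trypsin–EDTA and used at passages three to four. Viability was scored by trypan blue exclusion.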

Series [2] deals with HUVEC. In words: Antiinflammatory activity in human HUVEC assessed as inhibition of TNF-alpha-induced ICAM-1 expression by modified ELISA. The class given is functional, cell-based. The method, boiled down:
(§1)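 Primary human umbilical cord endothelial cells were isolated by mild trypsinization and grown in M199 with 15% heat-inactivated FCS, L-glutamine, antibiotics, endothelial cell growth factor and heparin, then used at passages 3–4. Cells were preincubated with compound, then given TNF-α (10 ng/ml) for 16 h and fixed with glutaraldehyde. Surface ICAM-1 was measured by cell-ELISA using anti-ICAM-1 mAb overnight at 4 °C, HRP anti-mouse secondary and OPD substrate (pH 4.5), reading A490.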
In general terms: ELISA stands for enzyme-linked immunosorbent assay.

Series [3] relates to HUVEC. In words: Antiinflammatory activity in human HUVEC assessed as inhibition of TNF-alpha-induced ICAM-1 expression at maximum tolerable dose of 30 ug/ml by modified ELISA. It counts as functional. In short, it runs like this: as §1
Series [4] relates to HUVEC. In words: Antiinflammatory activity in human HUVEC assessed as inhibition of TNF-alpha-induced ICAM-1 expression at maximum tolerable dose of 40 ug/ml by modified ELISA. It counts as functional. The method, boiled down: as §1
Where [5] appears, read: Homo sapiens, HUVEC, read-out: IC50.

In general, IC50 refers to the concentration needed to halve the response being measured. By inhibition is commonly meant the change of the read-out against control, counted positive when it falls. `COc1ccc(OC)c(NC[C@H](O)CCl)c1`: the MNTC in series [1] was determined as 30 µg/mL. For the same molecule, in the series with HUVEC [2] (huvec), the IC50 entry was “Not Active”. Besides, in the series with HUVEC [3], the inhibition at 30 µg/mL is 40%.

As for `O[C@H](CCl)CNc1cccc(Cl)c1`, the MNTC in series [1] amounted to 30 µg/mL. Moreover, in the series with HUVEC [2] (huvec), the IC50 result is “Not Active”. The inhibition at 30 µg/mL in the series on HUVEC [3] is 24%.

For `O[C@H](CCl)CNc1ccc(Cl)cc1`, in series [1], the MNTC amounted to 30 µg/mL. For the same molecule, the IC50 in the series on HUVEC [2] (setting [5]) worked out at 28.8 µg/mL (≈ 131 µM). For the same molecule, the inhibition at 30 µg/mL in the series on HUVEC [3] stood at 60%.

As for `O[C@H](CCl)CNc1ccccc1Cl`, the MNTC in series [1] is 40 µg/mL. Further, the IC50 with HUVEC [2] (setting [5]) amounted to 33.1 µg/mL (≈ 150 µM). Moreover, the inhibition at 40 µg/mL with HUVEC [4] was 86%.

Turning to `Cc1ccc(NC[C@H](O)CCl)cc1`, in series [1], the MNTC worked out at 40 µg/mL. Moreover, the IC50 in the series with HUVEC [2] (setting [5]) turned out to be 28.8 µg/mL (≈ 144 µM). Further, in the series with HUVEC [4], the inhibition at 40 µg/mL worked out at 81%.

Consider `O[C@H](CCl)CNc1ccc(Br)cc1`, for which the MNTC in series [1] was 40 µg/mL. Further, the IC50 in the series on HUVEC [2] (setting [5]) is 31.6 µg/mL (≈ 119 µM). The inhibition at 40 µg/mL in the series with HUVEC [4] is 76%.

As for `O[C@H](CCl)CNc1ccccc1`, the MNTC in series [1] was found to be 30 µg/mL. For the same molecule, the IC50 in the series on HUVEC [2] (setting [5]) amounted to 39.8 µg/mL (≈ 214 µM). In the series on HUVEC [3], the inhibition at 30 µg/mL was found to be 38%.
